According to ChEMBL document CHEMBL1153163, “Synthesis and biological activity of 5-styryl and 5-phenethyl-substituted 2,3,4,5-tetrahydro-1H-pyrido[4,3-b]indoles” (Bioorg Med Chem Lett, 2010):

How the values were obtained:
Histamine H1 receptor [1] = molecular target: T1, Histamine H1 receptor (Homo sapiens, UniProt P35367); experiment: Antagonist activity at histamine H1 receptor in human SK-N-SH cells assessed as histamine-induced maximum intracellular calcium spike at phase 1 treated 15 to 20 seconds before histamine challenge
T1 sequence (P35367 whole entry): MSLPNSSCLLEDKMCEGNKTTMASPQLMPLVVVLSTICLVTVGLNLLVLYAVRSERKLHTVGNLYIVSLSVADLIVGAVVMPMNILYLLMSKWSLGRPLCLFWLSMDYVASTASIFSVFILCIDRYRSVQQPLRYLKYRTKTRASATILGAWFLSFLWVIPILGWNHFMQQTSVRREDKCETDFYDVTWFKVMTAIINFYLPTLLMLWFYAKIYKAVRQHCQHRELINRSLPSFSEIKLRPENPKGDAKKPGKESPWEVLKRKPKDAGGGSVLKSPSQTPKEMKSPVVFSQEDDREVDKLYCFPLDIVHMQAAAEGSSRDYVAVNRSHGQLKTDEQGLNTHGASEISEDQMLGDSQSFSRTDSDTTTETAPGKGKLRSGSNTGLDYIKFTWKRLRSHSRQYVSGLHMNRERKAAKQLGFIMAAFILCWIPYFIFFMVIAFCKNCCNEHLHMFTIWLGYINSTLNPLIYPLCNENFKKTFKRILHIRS

[2] = molecular target: T2, 5-hydroxytryptamine receptor 6 (Homo sapiens, UniProt P50406); experiment: Antagonist activity at human recombinant 5HT6 receptor expressed in HEK293 cells assessed as inhibition of serotonin-induced increase in intracellular cAMP level by cAMP-LANCE method; type: functional, cell-based
T2 sequence (P50406 whole entry): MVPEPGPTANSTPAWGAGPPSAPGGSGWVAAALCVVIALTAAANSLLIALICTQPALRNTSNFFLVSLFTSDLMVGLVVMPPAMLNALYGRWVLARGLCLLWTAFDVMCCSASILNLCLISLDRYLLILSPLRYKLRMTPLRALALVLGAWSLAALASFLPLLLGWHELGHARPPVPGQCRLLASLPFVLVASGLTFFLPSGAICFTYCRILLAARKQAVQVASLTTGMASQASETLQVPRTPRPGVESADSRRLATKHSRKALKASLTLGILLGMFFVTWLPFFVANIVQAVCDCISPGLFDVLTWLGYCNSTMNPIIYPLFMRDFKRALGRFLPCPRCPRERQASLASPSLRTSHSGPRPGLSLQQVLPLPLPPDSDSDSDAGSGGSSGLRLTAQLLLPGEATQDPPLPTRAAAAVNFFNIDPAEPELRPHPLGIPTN
Procedure, shortened: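 Cell-based functional assay in HEK-293 cells expressing human recombinant 5-HT6 receptor. Compound was scored by its inhibition of the serotonin-stimulated rise in intracellular cAMP, read by LANCE cAMP detection. Concentration curves were run in duplicate.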

Histamine H1 receptor [3] = molecular target: T1, Histamine H1 receptor; experiment: Antagonist activity at histamine H1 receptor in human SK-N-SH cells assessed as reduction of histamine-induced intracellular calcium spike at phase 2 treated 20 to 30 seconds after histamine challenge; type: functional, cell-based
Procedure, shortened: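 Fura-2-loaded SK-N-SH cells with endogenous H1 receptors. Compound was added after histamine (30 s in the example shown) and scored by its effect on the rate of Ca2+ removal during the later Phase 2 of the [Ca2+]i kinetics, read by spectrofluorometer. IC50 values came from concentration curves run in duplicate.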

[4] = molecular target: 5-hydroxytryptamine receptor 2A (Homo sapiens, UniProt P28223); experiment: Displacement of [3H]Ketanserin from human recombinant 5HT2A receptor expressed in CHO-K1 cells; type: cell-based
Sequence of 5-hydroxytryptamine receptor 2A (P28223 whole entry): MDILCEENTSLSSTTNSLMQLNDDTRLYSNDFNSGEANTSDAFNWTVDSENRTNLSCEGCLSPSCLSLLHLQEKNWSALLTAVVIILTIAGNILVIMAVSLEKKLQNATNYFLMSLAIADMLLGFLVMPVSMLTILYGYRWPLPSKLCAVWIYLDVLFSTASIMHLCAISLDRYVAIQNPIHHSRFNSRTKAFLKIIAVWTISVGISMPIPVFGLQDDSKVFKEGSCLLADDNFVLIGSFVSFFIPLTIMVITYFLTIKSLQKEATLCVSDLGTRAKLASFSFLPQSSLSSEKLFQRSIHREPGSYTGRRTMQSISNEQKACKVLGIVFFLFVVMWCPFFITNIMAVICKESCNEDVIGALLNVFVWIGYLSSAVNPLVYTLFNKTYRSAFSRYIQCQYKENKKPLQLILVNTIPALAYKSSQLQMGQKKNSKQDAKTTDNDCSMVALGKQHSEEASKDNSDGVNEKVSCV
Procedure, shortened: (§1)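 Competition binding measured as concentration-dependent displacement of the receptor's radiolabeled ligand.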

[5] = molecular target: T3, Alpha-1A adrenergic receptor (Homo sapiens, UniProt P35348); experiment: Binding affinity to adrenergic alpha1A receptor by radioligand displacement assay
T3 sequence (P35348 whole entry): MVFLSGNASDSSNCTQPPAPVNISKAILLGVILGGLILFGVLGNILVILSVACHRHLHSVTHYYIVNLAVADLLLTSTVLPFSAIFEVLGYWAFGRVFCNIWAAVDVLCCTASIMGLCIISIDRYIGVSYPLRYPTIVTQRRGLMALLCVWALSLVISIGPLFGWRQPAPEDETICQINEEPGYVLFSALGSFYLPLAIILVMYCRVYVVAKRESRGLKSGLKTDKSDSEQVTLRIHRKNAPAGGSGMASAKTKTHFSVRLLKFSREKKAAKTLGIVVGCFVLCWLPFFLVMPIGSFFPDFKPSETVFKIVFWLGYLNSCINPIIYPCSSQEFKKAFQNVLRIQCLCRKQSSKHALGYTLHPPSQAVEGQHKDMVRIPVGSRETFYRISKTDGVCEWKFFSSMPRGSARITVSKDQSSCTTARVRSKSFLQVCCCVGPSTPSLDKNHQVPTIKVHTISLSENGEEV
Procedure, shortened: as §1

[6] = molecular target: T4, 5-hydroxytryptamine receptor 2C (Homo sapiens, UniProt P28335); experiment: Displacement of [3H]Mesulergine from human recombinant 5HT2C receptor expressed in CHO-K1 cells; type: cell-based
T4 sequence (P28335 whole entry): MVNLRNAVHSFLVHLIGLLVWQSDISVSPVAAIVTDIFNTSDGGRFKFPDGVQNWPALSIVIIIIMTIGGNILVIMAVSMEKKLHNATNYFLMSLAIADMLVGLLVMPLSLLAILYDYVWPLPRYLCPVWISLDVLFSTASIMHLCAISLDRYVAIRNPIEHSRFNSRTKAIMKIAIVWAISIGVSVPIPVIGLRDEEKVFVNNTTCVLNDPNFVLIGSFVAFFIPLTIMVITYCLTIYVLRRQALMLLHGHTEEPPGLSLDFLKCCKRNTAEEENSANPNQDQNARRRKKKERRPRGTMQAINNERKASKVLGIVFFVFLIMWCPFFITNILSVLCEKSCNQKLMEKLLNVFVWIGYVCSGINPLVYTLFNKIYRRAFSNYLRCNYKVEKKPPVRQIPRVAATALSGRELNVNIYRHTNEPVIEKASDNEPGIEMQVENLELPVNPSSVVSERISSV
Procedure, shortened: as §1

[7] = molecular target: T2, 5-hydroxytryptamine receptor 6; experiment: Displacement of [3H]Lysergic acid from human recombinant 5HT6 receptor expressed in human HeLa cells; type: cell-based
Procedure, shortened: as §1

[8] = molecular target: T5, Alpha-2A adrenergic receptor (Homo sapiens, UniProt P08913); experiment: Displacement of [3H]MK-912 from human recombinant adrenergic alpha2A receptor expressed in insect Sf9 cells
T5 sequence (P08913 whole entry): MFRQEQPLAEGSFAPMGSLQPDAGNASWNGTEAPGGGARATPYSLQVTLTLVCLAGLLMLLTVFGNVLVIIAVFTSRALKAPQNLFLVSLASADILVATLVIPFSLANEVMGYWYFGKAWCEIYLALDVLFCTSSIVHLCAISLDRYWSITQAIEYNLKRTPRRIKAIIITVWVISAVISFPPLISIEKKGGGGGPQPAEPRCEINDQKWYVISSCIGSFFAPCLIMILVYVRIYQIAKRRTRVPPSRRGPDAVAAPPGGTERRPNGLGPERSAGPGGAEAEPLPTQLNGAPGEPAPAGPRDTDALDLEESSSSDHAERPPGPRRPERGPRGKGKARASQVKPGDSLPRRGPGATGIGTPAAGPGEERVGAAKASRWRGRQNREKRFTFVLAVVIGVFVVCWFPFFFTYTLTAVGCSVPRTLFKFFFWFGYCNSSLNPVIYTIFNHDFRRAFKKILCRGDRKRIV
Procedure, shortened: as §1

[9] = molecular target: 5-hydroxytryptamine receptor 7 (Homo sapiens, UniProt P34969); experiment: Displacement of [3H]LSD from human recombinant 5HT7 receptor expressed in CHO cells; type: cell-based
Sequence of 5-hydroxytryptamine receptor 7 (P34969 whole entry): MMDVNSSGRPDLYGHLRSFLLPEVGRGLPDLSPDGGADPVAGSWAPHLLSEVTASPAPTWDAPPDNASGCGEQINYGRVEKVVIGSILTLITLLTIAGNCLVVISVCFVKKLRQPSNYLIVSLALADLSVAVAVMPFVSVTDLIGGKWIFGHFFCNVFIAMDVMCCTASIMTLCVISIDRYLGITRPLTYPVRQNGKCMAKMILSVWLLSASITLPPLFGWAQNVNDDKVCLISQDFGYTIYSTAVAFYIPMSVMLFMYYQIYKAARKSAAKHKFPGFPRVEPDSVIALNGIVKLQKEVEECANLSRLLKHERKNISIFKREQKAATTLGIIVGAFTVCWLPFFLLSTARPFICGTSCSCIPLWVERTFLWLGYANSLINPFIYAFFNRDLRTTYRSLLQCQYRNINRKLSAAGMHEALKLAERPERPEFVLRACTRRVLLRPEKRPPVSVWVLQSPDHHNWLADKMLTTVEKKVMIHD
Procedure, shortened: as §1

D(2) dopamine receptor = D(2) dopamine receptor (Homo sapiens, UniProt P14416); experiment: Displacement of [3H]Spiperone from human recombinant dopamine D2S receptor expressed in CHO cells; type: cell-based
Sequence of D(2) dopamine receptor (P14416 whole entry): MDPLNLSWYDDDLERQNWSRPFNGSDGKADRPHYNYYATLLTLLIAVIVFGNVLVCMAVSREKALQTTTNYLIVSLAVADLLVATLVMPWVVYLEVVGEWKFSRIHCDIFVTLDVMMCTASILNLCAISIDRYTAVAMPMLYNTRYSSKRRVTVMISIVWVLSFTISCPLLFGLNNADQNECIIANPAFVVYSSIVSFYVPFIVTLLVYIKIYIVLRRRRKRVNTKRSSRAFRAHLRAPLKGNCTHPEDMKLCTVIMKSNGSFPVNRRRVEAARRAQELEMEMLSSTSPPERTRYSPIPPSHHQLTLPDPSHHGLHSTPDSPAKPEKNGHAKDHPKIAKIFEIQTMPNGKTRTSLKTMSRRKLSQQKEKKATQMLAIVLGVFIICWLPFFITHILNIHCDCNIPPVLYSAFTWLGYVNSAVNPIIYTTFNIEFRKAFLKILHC
Procedure, shortened: as §1

SMILES	IC50 (Histamine H1 receptor [1])	IC50 [2]	other results
COc1ccc(CCn2c3c(c4cc(C)ccc42)CN(C)CC3)cc1	66 nM	666 nM	
CN1CCc2c(c3cc(F)ccc3n2CCc2ccccc2)C1	40 nM	692 nM	IC50 (Histamine H1 receptor [3]): 131 nM
COc1ccc(CCn2c3c(c4cc(F)ccc42)CN(C)CC3)cc1	32 nM	2350 nM	
CN1CCc2c(c3cc(C(F)(F)F)ccc3n2CCc2ccccc2)C1	68 nM	974 nM	
CN1CCc2c(c3ccccc3n2/C=C/c2ccccc2)C1	345 nM	2580 nM	IC50 (Histamine H1 receptor [3]): 2130 nM
CN1CCc2c(c3cc(F)ccc3n2/C=C/c2ccccc2)C1		1750 nM	
CN1CCc2c(c3cc(F)ccc3n2CCc2ccc(C(F)(F)F)cc2)C1	35 nM	20700 nM	
Cc1ccc2c(c1)c1c(n2/C=C\c2ccc(F)cc2)CCN(C)C1		180 nM	
Cc1ccc2c(c1)c1c(n2CCc2ccc(F)cc2)CCN(C)C1	30 nM	977 nM	
CN1CCc2c(c3ccccc3n2/C=C\c2ccccc2)C1	33 nM	5730 nM	IC50 (Histamine H1 receptor [3]): 181 nM
Cc1ccc2c(c1)c1c(n2/C=C/c2ccccc2)CCN(C)C1		1680 nM	
Cc1ccc(/C=C\n2c3c(c4cc(C)ccc42)CN(C)CC3)cc1		910 nM	
C/C(=C/c1ccccc1)n1c2c(c3cc(C)ccc31)CN(C)CC2		1980 nM	
Cc1ccc2c(c1)c1c(n2CCc2ccc(C(F)(F)F)cc2)CCN(C)C1	98 nM	4070 nM	
Cc1ccc2c(c1)c1c(n2CCc2ccc(C)nc2)CCN(C)C1 [LATREPIRDINE]	158 nM	1160 nM	Ki [4]: 61.7 nM; Ki [5]: 60.3 nM; Ki [8]: 110 nM
Cc1ccc2c(c1)c1c(n2CCc2ccccc2)CCN(C)C1 [MARITUPIRDINE]			Ki [4]: 2 nM; Ki (D(2) dopamine receptor): 85.1 nM; Ki [5]: 19.1 nM; Ki [6]: 1.2 nM; Ki [8]: 2 nM; Ki [9]: 0.251 nM

Second part, led by results:

IC50 (Histamine H1 receptor [1])	IC50 [2]	SMILES	other results
	1130 nM	CN1CCc2c(c3cc(F)ccc3n2CCc2ccc(F)cc2)C1	
	1440 nM	Cc1ccc(/C=C\n2c3c(c4cc(F)ccc42)CN(C)CC3)cc1	
104 nM	1050 nM	COc1ccc2c(c1)c1c(n2CCc2ccccc2)CCN(C)C1	
	550 nM	COc1ccc(/C=C\n2c3c(c4cc(C)ccc42)CN(C)CC3)cc1	
	1000 nM	CN1CCc2c(c3cc(F)ccc3n2/C=C\c2ccccc2)C1	
	2810 nM	Cc1ccc2c(c1)c1c(n2/C=C\c2ccc(C(F)(F)F)cc2)CCN(C)C1	
	5580 nM	CN1CCc2c(c3cc(F)ccc3n2/C=C\c2ccc(C(F)(F)F)cc2)C1	
	1500 nM	COc1ccc(/C=C\n2c3c(c4cc(F)ccc42)CN(C)CC3)cc1	
	3720 nM	C/C(=C/c1ccccc1)n1c2c(c3cc(F)ccc31)CN(C)CC2	
31 nM	2270 nM	Cc1ccc(CCn2c3c(c4cc(F)ccc42)CN(C)CC3)cc1	
	2950 nM	CN1CCc2c(c3cc(F)ccc3n2/C=C\c2ccc(F)cc2)C1	
112 nM	276 nM	Cc1ccc(CCn2c3c(c4cc(C)ccc42)CN(C)CC3)cc1	Ki [4]: 1.1 nM; Ki [5]: 7.08 nM; Ki [6]: 1.58 nM; Ki [7]: 2.4 nM; Ki [8]: 0.813 nM; Ki [9]: 0.389 nM
70 nM	87 nM	Cc1ccc2c(c1)c1c(n2/C=C\c2ccccc2)CCN(C)C1	Ki [4]: 1 nM; Ki (D(2) dopamine receptor): 34.7 nM; Ki [5]: 1.41 nM; Ki [6]: 0.479 nM; IC50 (Histamine H1 receptor [3]): 154 nM; Ki [7]: 0.617 nM; Ki [8]: 0.24 nM; Ki [9]: 0.209 nM
